We go through eleven compounds from ChEMBL document CHEMBL3611976, “Synthesis of new 4-phenylpyrimidine-2(1H)-thiones and their potency to inhibit COX-1 and COX-2” (Eur J Med Chem, 2015).

Calls of active or inactive are those of the source. The rule behind the calls is not given here.

Assay [1] can be described thus: Downregulation of NF-kappaB1 gene expression in differentiated human THP1 cells stimulated with LPS at 50 ug/ml preincubated for 1 hr followed by LPS stimulation measured after 3 hrs by real-time PCR analysis. It counts as functional, cell-based. To be noted: THP-1. Put shortly: (§1)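 THP-1 monocytes differentiated to macrophages with 12 nM PMA for 48 h. Cells were treated with compound ([…]) for 1 h, with 0.1% DMSO as calibrator. They were then stimulated with LPS O55:B5 at 7.5 ng/ml, except the DMSO well, for another 3 h. Cells were washed twice with cold PBS. Total RNA was extracted and reverse-transcribed. TaqMan qPCR was run in duplicate with GAPDH as reference.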

The target of assay [2] is Prostaglandin G/H synthase 1 (Ovis aries) (UniProt P05979). The experiment in a line: Inhibition of ram seminal vesicles COX-1 using arachidonic acid as substrate at 50 ug/ml preincubated for 5 mins followed by substrate addition after 20 mins by competitive PGE2 EIA method.
Assay [3] addresses T1, Prostaglandin G/H synthase 2 (Homo sapiens) (UniProt P35354).
T1 sequence (whole entry): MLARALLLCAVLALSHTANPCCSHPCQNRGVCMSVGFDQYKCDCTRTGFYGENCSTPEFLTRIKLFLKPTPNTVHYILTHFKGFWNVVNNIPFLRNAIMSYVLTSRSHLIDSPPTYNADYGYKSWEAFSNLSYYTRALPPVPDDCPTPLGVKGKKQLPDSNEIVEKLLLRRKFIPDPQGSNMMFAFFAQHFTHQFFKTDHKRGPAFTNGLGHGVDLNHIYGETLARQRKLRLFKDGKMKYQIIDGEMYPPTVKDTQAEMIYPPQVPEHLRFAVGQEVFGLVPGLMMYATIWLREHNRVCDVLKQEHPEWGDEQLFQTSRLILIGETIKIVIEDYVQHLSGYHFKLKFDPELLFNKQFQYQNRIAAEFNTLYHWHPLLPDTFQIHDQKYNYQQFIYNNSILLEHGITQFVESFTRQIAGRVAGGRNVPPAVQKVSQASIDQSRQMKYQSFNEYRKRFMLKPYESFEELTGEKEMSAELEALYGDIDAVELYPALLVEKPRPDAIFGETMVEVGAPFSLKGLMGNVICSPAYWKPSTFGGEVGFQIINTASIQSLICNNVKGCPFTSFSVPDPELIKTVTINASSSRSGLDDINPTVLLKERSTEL
Briefly: Inhibition of COX2 in differentiated human THP1 cells assessed as […] LPS-induced COX2 gene expression at 50 ug/ml preincubated for 1 hr followed by LPS induction measured after 3 hrs by real-time PCR analysis. It counts as cell-based. To be noted: THP-1. Put shortly:
as §1
(In general: Quantitative PCR measures a nucleic acid by following its amplification.)

The target in assay [4] is T2, Prostaglandin G/H synthase 2 (Ovis aries, UniProt P79208).
T2 sequence (P79208 whole entry): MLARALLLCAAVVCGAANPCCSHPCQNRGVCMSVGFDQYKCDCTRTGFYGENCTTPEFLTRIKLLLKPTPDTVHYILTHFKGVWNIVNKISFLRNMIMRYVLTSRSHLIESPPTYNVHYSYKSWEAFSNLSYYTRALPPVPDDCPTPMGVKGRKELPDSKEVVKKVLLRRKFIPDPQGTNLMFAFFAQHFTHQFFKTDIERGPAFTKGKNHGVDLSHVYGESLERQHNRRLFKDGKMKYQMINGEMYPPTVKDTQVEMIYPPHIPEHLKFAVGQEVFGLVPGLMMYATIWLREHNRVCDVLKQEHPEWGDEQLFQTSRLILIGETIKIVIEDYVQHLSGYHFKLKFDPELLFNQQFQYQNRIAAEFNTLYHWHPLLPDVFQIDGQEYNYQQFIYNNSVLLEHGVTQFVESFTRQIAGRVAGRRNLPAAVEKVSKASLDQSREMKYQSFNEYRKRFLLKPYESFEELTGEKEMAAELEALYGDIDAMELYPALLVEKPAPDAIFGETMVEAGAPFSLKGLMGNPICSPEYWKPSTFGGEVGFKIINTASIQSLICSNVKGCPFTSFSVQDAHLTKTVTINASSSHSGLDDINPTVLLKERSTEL
Briefly: Inhibition of sheep placental cotyledons COX-2 using arachidonic acid as substrate preincubated for 5 mins followed by substrate addition after 20 mins by competitive PGE2 EIA method. Put shortly:
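Purified sheep placental PGHS-2 at 0.2 units/well in 0.1 M Tris/HCl with 18 mM epinephrine hydrogen tartrate, hematin and Na EDTA. Samples were preincubated for 5 min at room temperature, then arachidonic acid in ethanol was added to start the reaction. After 20 min at 37 °C the reaction was stopped with 10% formic acid. PGE2 was measured by competitive EIA absorbance, and inhibition was calculated relative to a blank.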

Chain of Prostaglandin G/H synthase 1 (Ovis aries) (P05979 whole entry, looked up): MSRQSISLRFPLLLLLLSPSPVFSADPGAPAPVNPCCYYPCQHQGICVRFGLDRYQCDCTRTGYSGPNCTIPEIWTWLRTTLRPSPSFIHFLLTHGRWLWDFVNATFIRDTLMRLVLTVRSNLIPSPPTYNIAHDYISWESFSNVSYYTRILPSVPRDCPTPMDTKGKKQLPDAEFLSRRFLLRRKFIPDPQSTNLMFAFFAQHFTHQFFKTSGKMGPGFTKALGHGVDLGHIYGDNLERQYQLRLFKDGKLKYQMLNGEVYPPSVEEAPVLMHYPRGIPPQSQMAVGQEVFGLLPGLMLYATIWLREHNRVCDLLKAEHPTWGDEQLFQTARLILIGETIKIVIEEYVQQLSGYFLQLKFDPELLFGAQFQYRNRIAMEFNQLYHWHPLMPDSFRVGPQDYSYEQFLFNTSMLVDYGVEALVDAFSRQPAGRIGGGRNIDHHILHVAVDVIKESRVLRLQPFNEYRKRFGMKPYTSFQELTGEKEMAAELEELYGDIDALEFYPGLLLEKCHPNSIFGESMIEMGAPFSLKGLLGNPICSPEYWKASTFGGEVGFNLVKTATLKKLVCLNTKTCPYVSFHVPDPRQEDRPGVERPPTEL

The term inhibition denotes the drop in the measured response relative to a control, in per cent. In the case of `CC1=CC(c2ccccc2)NC(=S)N1` (stereo unspecified), in assay [1], the result was Active. In assay [2], the inhibition entry is “inactive”. The inhibition result in assay [3] was “Active”. In general, IC50 refers to the concentration that inhibits the measured activity by half. Turning to `CC1=CC(c2ccccc2[N+](=O)[O-])NC(=S)N1` (racemic), the result in assay [1] was Active. Besides, the inhibition in assay [2] turned out to be 53%. The inhibition result in assay [3] was “Active”. The concentration for half-maximal inhibition (IC50) in assay [4] was found to be 50 µM. Consider `CC1=CC(C(C)C)NC(=S)N1` (racemic), for which the inhibition entry in assay [2] is “inactive”.

With `CC1=CC(c2ccc(Br)cc2)NC(=S)N1` (racemic), in assay [2], the inhibition is 15.4%. In assay [2], `CC1=CC(c2ccc(C(F)(F)F)cc2)NC(=S)N1` (racemic) showed an inhibition of 0.92%. The same measure, in the same setting: the figure for `CC1=CC(c2ccc(Cl)cc2)NC(=S)N1` (racemic) is 10.3%; for `CC1=CC(c2ccc(Cl)cc2Cl)NC(=S)N1` (racemic) it is “inactive”. For the compound `CC1=CC(c2ccc(F)cc2)NC(=S)N1` (racemic), in assay [2], the inhibition entry was “inactive”. For `CC1=CC(c2ccc([N+](=O)[O-])cc2)NC(=S)N1` (racemic), the inhibition in assay [2] was determined as 29.8%. Take `CC1=CC(c2ccccc2Cl)NC(=S)N1` (racemic): the inhibition in assay [2] worked out at 3.06%. `COc1ccc(C2C=C(C)NC(=S)N2)cc1` (racemic): the inhibition in assay [2] was 33.2%.
